Reference: ChEMBL document CHEMBL1135395, “Design and synthesis of potent nonpeptidic farnesyltransferase inhibitors based on a terphenyl scaffold” (J Med Chem, 2002)
pIC50: −log10 of the molar value.

Legend:
[1] = biological target: Protein farnesyltransferase (Homo sapiens, UniProt P49354+P49356); assay: Inhibition of farnesyltransferase from human Burkitt lymphoma (Daudi) cells
Summary of the method: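 Partially purified enzyme from Daudi cells was incubated with [3H]FPP and recombinant H-Ras-CVLS at a range of inhibitor concentrations for 30 min at 37 °C. IC50 was determined.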

[2] = biological target: Geranylgeranyl transferase type I (Homo sapiens, UniProt P49354+P53609); assay: Inhibition of partially purified Geranylgeranyl transferase type I (GGTase-I) from human Burkitt lymphoma (Daudi) cells
Summary of the method: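 Partially purified enzyme from Daudi cells was incubated with [3H]GGPP and recombinant H-Ras-CVLL at a range of inhibitor concentrations for 30 min at 37 °C. The reaction was stopped and filtered on glass fiber filters to separate free from Ras-bound label.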

| pIC50 [1] | pIC50 [2] | Structure (SMILES) |
| --- | --- | --- |
| < 5.00 | < 5.00 | O=C(O)c1cccc(-c2ccc(NCc3ccc(S)cc3)cc2-c2ccccc2)c1 |
| 6.11 | < 4.00 | Cc1cccc(-c2ccc(NC[C@@H](N)CS)cc2)c1 |
| 6.42 | 5.16 | COC(=O)c1cccc(-c2ccc(NCc3cncn3Cc3ccc(C#N)cc3)cc2-c2ccccc2)c1 |
| < 5.00 | < 5.00 | COC(=O)c1cccc(-c2ccc(NCc3cccc(S)c3)cc2-c2ccccc2)c1 |
| < 5.00 | < 5.00 | COC(=O)c1cccc(-c2ccc(NCc3ccccc3S)cc2-c2ccccc2)c1 |
| 6.51 | 5.23 | COC(=O)c1cccc(-c2ccc(NCc3cncn3Cc3ccc([N+](=O)[O-])cc3)cc2-c2ccccc2)c1 |
| < 5.00 | < 5.00 | O=C(O)c1cccc(-c2ccc(NCc3cccc(S)c3)cc2-c2ccccc2)c1 |
|  | 5.15 | Nc1ccc(Cn2cncc2CNc2ccc(-c3cccc(C(=O)O)c3)c(-c3ccccc3)c2)cc1 |
| 7.43 | 4.46 | COc1cc(NC[C@@H](N)CS)ccc1-c1cccc(C(=O)O)c1 |
| 5.25 | < 5.00 | COC(=O)c1cccc(-c2ccc(NCc3cncn3Cc3ccc(N)cc3)cc2-c2ccccc2)c1 |
| 6.82 | 4.05 | N[C@@H](CS)CNc1ccc(-c2cccc(C(=O)O)c2)cc1 |
| 6.03 | 4.00 | COC(=O)c1cccc(-c2ccc(NC[C@@H](N)CS)cc2)c1 |
| < 5.00 | < 5.00 | COC(=O)c1cccc(-c2ccc(NCc3ccc(S)cc3)cc2-c2ccccc2)c1 |
| 6.82 |  | CSCC[C@H](NC(=O)c1ccc(NC[C@@H](N)CS)cc1)C(=O)O |
| 5.42 | < 5.00 | O=C(CCS)Nc1ccc(-c2cccc(C(=O)O)c2)c(-c2ccccc2)c1 |
| < 5.00 | < 5.00 | O=C(O)c1cccc(-c2ccc(NC(=O)c3cccc(S)c3)cc2-c2ccccc2)c1 |
| 6.37 | 5.36 | N#Cc1ccc(Cn2cncc2CNc2ccc(-c3cccc(C(=O)O)c3)c(-c3ccccc3)c2)cc1 |
| 6.35 | 5.41 | O=C(O)c1cccc(-c2ccc(NCc3cncn3Cc3ccc([N+](=O)[O-])cc3)cc2-c2ccccc2)c1 |
| 7.70 | 6.19 | N[C@@H](CS)CNc1ccc(-c2cccc(C(=O)O)c2)c(-c2ccccc2)c1 |
| < 5.00 | < 5.00 | COC(=O)c1cccc(-c2ccc(NC(=O)c3cccc(S)c3)cc2-c2ccccc2)c1 |
| 5.92 | < 4.00 | N[C@@H](CS)CNc1ccc(-c2ccccc2)cc1 |
| 7.52 | 5.36 | N[C@@H](CS)CNc1ccc(-c2cccc(C3N=NN=N3)c2)cc1 |
| < 5.00 | < 5.00 | COC(=O)c1cccc(-c2ccc(NC(=O)CCS)cc2-c2ccccc2)c1 |
| 5.64 | 5.30 | O=C(O)c1cccc(-c2ccc(NCc3cnc[nH]3)cc2-c2ccccc2)c1 |
| < 5.00 | < 5.00 | COC(=O)c1cccc(-c2ccc(NCc3c[nH]cn3)cc2-c2ccccc2)c1 |
| 7.39 | 5.62 | CCCOc1cc(NC[C@@H](N)CS)ccc1-c1cccc(C(=O)O)c1 |
